# Results taken from ChEMBL document CHEMBL1147939, “Synthesis and biological evaluation of new 3-substituted indole derivatives as potential anti-inflammatory and analgesic agents” (2007).
# System: Mus musculus
# Assay: Antiinflammatory activity in Swiss mouse assessed as inhibition of carrageenan-induced hind paw oedema at 35 mg/kg, po after 4 hrs
# Format: functional
# Conditions: not given
# Procedure, shortened: (§1)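 Swiss mice (20–30 g), six per group; oral dosing, test agents in distilled water, reference in 5% sodium bicarbonate, saline controls. Oedema induced by subplantar injection of 50 µL 1% carrageenan in saline into right hind paw. Paw size measured before and 4 h after carrageenan. % oedema inhibition calculated versus saline control group's % oedema formation. Mean ± SE; one-way ANOVA, Duncan's test.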
row,SMILES,inhibition in vivo at 35 mg/kg
1,COc1ccc2c(c1)c(CC(=O)O)c(C)n2C(=O)c1ccc(Cl)cc1 [INDOMETHACIN],-29.9%

# System: Mus musculus
# Assay: Effect on thermal pain in Swiss mouse at 70 mg/kg, po after 1 hr by hot plate test
# Format: functional
# Conditions: not given
# Procedure, shortened: (§2)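 Hot-plate at 52 °C, 60 s cut-off, Swiss mice, six per group. Latency to paw licking or jumping recorded before and 1 h after oral dosing (test agents in distilled water, reference in 5% sodium bicarbonate). % change from basal latency. Mean ± SE; one-way ANOVA, Duncan's test.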
row,SMILES,Activity
1,CCOC(=O)C1=NN(c2ccc(Cl)cc2)/C(=C(\C#N)C(=O)c2c[nH]c3ccccc23)S1,9.9%
2,N#C/C(=N\Nc1nc2ccccc2[nH]1)C(=O)c1c[nH]c2ccccc12,8.6%
3,CC(=O)C1=NN(c2ccccc2)/C(=C(\C#N)C(=O)c2c[nH]c3ccccc23)S1,2.4%
4,CCOC(=O)C1=NN(c2ccccc2)/C(=C(\C#N)C(=O)c2c[nH]c3ccccc23)S1,9.6%
5,N#C/C(C(=O)c1c[nH]c2ccccc12)=C1/SCC(=O)N1c1ccccc1,76.5%
6,CC(=O)C1=NN(c2ccc(C)cc2)/C(=C(\C#N)C(=O)c2c[nH]c3ccccc23)S1,21%
7,N#C/C(C(=O)c1c[nH]c2ccccc12)=C(\S)Nc1ccccc1,24.2%
8,N#C/C(C(=O)c1c[nH]c2ccccc12)=C1/SC(c2ccccc2)=NN1c1ccccc1,27.3%
9,CCOC(=O)C1=NN(c2ccc(C)cc2)/C(=C(\C#N)C(=O)c2c[nH]c3ccccc23)S1,11.4%
10,N#C/C(=N\Nc1cc(-c2ccccc2)n[nH]1)C(=O)c1c[nH]c2ccccc12,28.3%
11,CC(=O)C1=NN(c2ccc(Cl)cc2)/C(=C(\C#N)C(=O)c2c[nH]c3ccccc23)S1,69.6%
12,CC(=O)c1sc(Nc2ccccc2)c(C#N)c1-c1c[nH]c2ccccc12,11.2%

# System: Mus musculus
# Assay: Antinociceptive activity in Swiss mouse assessed as inhibition of acetic-acid induced writhing at 70 mg/kg, po after 30 mins by Koster test
# Format: functional
# Conditions: not given
# Procedure, shortened: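 Koster writhing test in Swiss mice (20–30 g), six per group. Oral dosing, test agents in distilled water, reference in 5% sodium bicarbonate. After 60 min, 0.6% acetic acid given ip (0.2 mL/mouse). Writhes counted over 30 min. % change versus saline control group. Mean ± SE; one-way ANOVA, Duncan's test.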
row,SMILES,percent change in writhing count versus control
1,CCOC(=O)C1=NN(c2ccc(Cl)cc2)/C(=C(\C#N)C(=O)c2c[nH]c3ccccc23)S1,-76%
2,N#C/C(=N\Nc1nc2ccccc2[nH]1)C(=O)c1c[nH]c2ccccc12,-63.2%
3,CC(=O)C1=NN(c2ccccc2)/C(=C(\C#N)C(=O)c2c[nH]c3ccccc23)S1,-71.6%
4,CCOC(=O)C1=NN(c2ccccc2)/C(=C(\C#N)C(=O)c2c[nH]c3ccccc23)S1,-61.7%
5,N#C/C(C(=O)c1c[nH]c2ccccc12)=C1/SCC(=O)N1c1ccccc1,-60.9%
6,CC(=O)C1=NN(c2ccc(C)cc2)/C(=C(\C#N)C(=O)c2c[nH]c3ccccc23)S1,-57.8%
7,N#C/C(C(=O)c1c[nH]c2ccccc12)=C(\S)Nc1ccccc1,-64.1%
8,N#C/C(C(=O)c1c[nH]c2ccccc12)=C1/SC(c2ccccc2)=NN1c1ccccc1,-35.3%
9,CCOC(=O)C1=NN(c2ccc(C)cc2)/C(=C(\C#N)C(=O)c2c[nH]c3ccccc23)S1,-77.5%
10,N#C/C(=N\Nc1cc(-c2ccccc2)n[nH]1)C(=O)c1c[nH]c2ccccc12,-62.5%
11,CC(=O)C1=NN(c2ccc(Cl)cc2)/C(=C(\C#N)C(=O)c2c[nH]c3ccccc23)S1,-45.7%
12,CC(=O)c1sc(Nc2ccccc2)c(C#N)c1-c1c[nH]c2ccccc12,-68.6%

# System: Mus musculus
# Assay: Antinociceptive activity in Swiss mouse assessed as inhibition of acetic-acid induced writhing at 35 mg/kg, […] by Koster test
# Format: functional
# Parameters: scale not given: the % may be the effect or the level left
# Conditions: route oral
row,SMILES,Activity
1,COc1ccc2c(c1)c(CC(=O)O)c(C)n2C(=O)c1ccc(Cl)cc1 [INDOMETHACIN],-80.7%

# System: Mus musculus
# Assay: Antiinflammatory activity in Swiss mouse assessed as inhibition of carrageenan-induced hind paw oedema at 70 mg/kg, po after 4 hrs relative to indomethacin
# Format: functional
# Conditions: not given
# Procedure, shortened: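 Carrageenan paw oedema in Swiss mice, six per group, 70 mg/kg orally in distilled water; 50 µL 1% carrageenan subplantar, paw measured at 0 and 4 h. Potency expressed as ratio of the compound's percentage change to that of the indomethacin group (35 mg/kg in 5% sodium bicarbonate).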
row,SMILES,Activity
1,CCOC(=O)C1=NN(c2ccc(Cl)cc2)/C(=C(\C#N)C(=O)c2c[nH]c3ccccc23)S1,0.6 ratio (fold of indomethacin)
2,N#C/C(=N\Nc1nc2ccccc2[nH]1)C(=O)c1c[nH]c2ccccc12,0.9 ratio (fold of indomethacin)
3,CC(=O)C1=NN(c2ccccc2)/C(=C(\C#N)C(=O)c2c[nH]c3ccccc23)S1,0.6 ratio (fold of indomethacin)
4,CCOC(=O)C1=NN(c2ccccc2)/C(=C(\C#N)C(=O)c2c[nH]c3ccccc23)S1,0.2 ratio (fold of indomethacin)
5,N#C/C(C(=O)c1c[nH]c2ccccc12)=C1/SCC(=O)N1c1ccccc1,0.3 ratio (fold of indomethacin)
6,CC(=O)C1=NN(c2ccc(C)cc2)/C(=C(\C#N)C(=O)c2c[nH]c3ccccc23)S1,1.1 ratio (fold of indomethacin)
7,N#C/C(C(=O)c1c[nH]c2ccccc12)=C(\S)Nc1ccccc1,0.9 ratio (fold of indomethacin)
8,N#C/C(C(=O)c1c[nH]c2ccccc12)=C1/SC(c2ccccc2)=NN1c1ccccc1,0.9 ratio (fold of indomethacin)
9,CCOC(=O)C1=NN(c2ccc(C)cc2)/C(=C(\C#N)C(=O)c2c[nH]c3ccccc23)S1,0.4 ratio (fold of indomethacin)
10,N#C/C(=N\Nc1cc(-c2ccccc2)n[nH]1)C(=O)c1c[nH]c2ccccc12,0.4 ratio (fold of indomethacin)
11,CC(=O)C1=NN(c2ccc(Cl)cc2)/C(=C(\C#N)C(=O)c2c[nH]c3ccccc23)S1,0.5 ratio (fold of indomethacin)
12,CC(=O)c1sc(Nc2ccccc2)c(C#N)c1-c1c[nH]c2ccccc12,1.5 ratio (fold of indomethacin)

# System: Mus musculus
# Assay: Effect on thermal pain in Swiss mouse at 70 mg/kg, po after 1 hr by hot plate test relative to indomethacin
# Format: functional
# Parameters: unit not given here
# Conditions: not given
# Procedure, shortened: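 Hot-plate at 52 °C (60 s cut-off), Swiss mice, six per group. Latency to licking or jumping measured before and 1 h after 70 mg/kg orally. Potency is the ratio of % change from basal to that of the indomethacin group (35 mg/kg).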
row,SMILES,Activity
1,CCOC(=O)C1=NN(c2ccc(Cl)cc2)/C(=C(\C#N)C(=O)c2c[nH]c3ccccc23)S1,0.4
2,N#C/C(=N\Nc1nc2ccccc2[nH]1)C(=O)c1c[nH]c2ccccc12,0.4
3,CC(=O)C1=NN(c2ccccc2)/C(=C(\C#N)C(=O)c2c[nH]c3ccccc23)S1,0.1
4,CCOC(=O)C1=NN(c2ccccc2)/C(=C(\C#N)C(=O)c2c[nH]c3ccccc23)S1,0.4
5,N#C/C(C(=O)c1c[nH]c2ccccc12)=C1/SCC(=O)N1c1ccccc1,3.4
6,CC(=O)C1=NN(c2ccc(C)cc2)/C(=C(\C#N)C(=O)c2c[nH]c3ccccc23)S1,0.9
7,N#C/C(C(=O)c1c[nH]c2ccccc12)=C(\S)Nc1ccccc1,1.1
8,N#C/C(C(=O)c1c[nH]c2ccccc12)=C1/SC(c2ccccc2)=NN1c1ccccc1,1.2
9,CCOC(=O)C1=NN(c2ccc(C)cc2)/C(=C(\C#N)C(=O)c2c[nH]c3ccccc23)S1,0.5
10,N#C/C(=N\Nc1cc(-c2ccccc2)n[nH]1)C(=O)c1c[nH]c2ccccc12,1.3
11,CC(=O)C1=NN(c2ccc(Cl)cc2)/C(=C(\C#N)C(=O)c2c[nH]c3ccccc23)S1,3.1
12,CC(=O)c1sc(Nc2ccccc2)c(C#N)c1-c1c[nH]c2ccccc12,0.5

# System: Mus musculus
# Assay: Antiinflammatory activity in Swiss mouse assessed as inhibition of carrageenan-induced hind paw oedema at 70 mg/kg, po after 4 hrs
# Format: functional
# Conditions: not given
# Procedure, shortened: as §1
row,SMILES,inhibition in vivo at 70 mg/kg
1,CCOC(=O)C1=NN(c2ccc(Cl)cc2)/C(=C(\C#N)C(=O)c2c[nH]c3ccccc23)S1,-19.1%
2,N#C/C(=N\Nc1nc2ccccc2[nH]1)C(=O)c1c[nH]c2ccccc12,-25.5%
3,CC(=O)C1=NN(c2ccccc2)/C(=C(\C#N)C(=O)c2c[nH]c3ccccc23)S1,-21.9%
4,CCOC(=O)C1=NN(c2ccccc2)/C(=C(\C#N)C(=O)c2c[nH]c3ccccc23)S1,-5.5%
5,N#C/C(C(=O)c1c[nH]c2ccccc12)=C1/SCC(=O)N1c1ccccc1,-7.7%
6,CC(=O)C1=NN(c2ccc(C)cc2)/C(=C(\C#N)C(=O)c2c[nH]c3ccccc23)S1,-32.7%
7,N#C/C(C(=O)c1c[nH]c2ccccc12)=C(\S)Nc1ccccc1,-28%
8,N#C/C(C(=O)c1c[nH]c2ccccc12)=C1/SC(c2ccccc2)=NN1c1ccccc1,-31%
9,CCOC(=O)C1=NN(c2ccc(C)cc2)/C(=C(\C#N)C(=O)c2c[nH]c3ccccc23)S1,-11.5%
10,N#C/C(=N\Nc1cc(-c2ccccc2)n[nH]1)C(=O)c1c[nH]c2ccccc12,-13.1%
11,CC(=O)C1=NN(c2ccc(Cl)cc2)/C(=C(\C#N)C(=O)c2c[nH]c3ccccc23)S1,-15%
12,CC(=O)c1sc(Nc2ccccc2)c(C#N)c1-c1c[nH]c2ccccc12,-44.4%

# System: Mus musculus
# Assay: Effect on thermal pain in Swiss mouse at 35 mg/kg, po after 1 hr by hot plate test
# Format: functional
# Conditions: not given
# Procedure, shortened: as §2
row,SMILES,Activity
1,COc1ccc2c(c1)c(CC(=O)O)c(C)n2C(=O)c1ccc(Cl)cc1 [INDOMETHACIN],22.6%

# System: Mus musculus
# Assay: Antinociceptive activity in Swiss mouse assessed as inhibition of acetic-acid induced writhing at 70 mg/kg, po after 30 mins by Koster test relative to indomethacin
# Format: functional
# Conditions: not given
# Procedure, shortened: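 Acetic acid writhing in Swiss mice, six per group: 70 mg/kg orally in distilled water, 0.6% acetic acid ip 60 min later, writhes counted over 30 min. Potency is the ratio of % change to that of the indomethacin group (35 mg/kg).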
row,SMILES,Activity
1,CCOC(=O)C1=NN(c2ccc(Cl)cc2)/C(=C(\C#N)C(=O)c2c[nH]c3ccccc23)S1,0.9 ratio to indomethacin
2,N#C/C(=N\Nc1nc2ccccc2[nH]1)C(=O)c1c[nH]c2ccccc12,0.78 ratio to indomethacin
3,CC(=O)C1=NN(c2ccccc2)/C(=C(\C#N)C(=O)c2c[nH]c3ccccc23)S1,0.88 ratio to indomethacin
4,CCOC(=O)C1=NN(c2ccccc2)/C(=C(\C#N)C(=O)c2c[nH]c3ccccc23)S1,0.76 ratio to indomethacin
5,N#C/C(C(=O)c1c[nH]c2ccccc12)=C1/SCC(=O)N1c1ccccc1,0.75 ratio to indomethacin
6,CC(=O)C1=NN(c2ccc(C)cc2)/C(=C(\C#N)C(=O)c2c[nH]c3ccccc23)S1,0.7 ratio to indomethacin
7,N#C/C(C(=O)c1c[nH]c2ccccc12)=C(\S)Nc1ccccc1,0.79 ratio to indomethacin
8,N#C/C(C(=O)c1c[nH]c2ccccc12)=C1/SC(c2ccccc2)=NN1c1ccccc1,0.4 ratio to indomethacin
9,CCOC(=O)C1=NN(c2ccc(C)cc2)/C(=C(\C#N)C(=O)c2c[nH]c3ccccc23)S1,0.96 ratio to indomethacin
10,N#C/C(=N\Nc1cc(-c2ccccc2)n[nH]1)C(=O)c1c[nH]c2ccccc12,0.77 ratio to indomethacin
11,CC(=O)C1=NN(c2ccc(Cl)cc2)/C(=C(\C#N)C(=O)c2c[nH]c3ccccc23)S1,0.57 ratio to indomethacin
12,CC(=O)c1sc(Nc2ccccc2)c(C#N)c1-c1c[nH]c2ccccc12,0.85 ratio to indomethacin
